According to ChEMBL document CHEMBL4017507 (J Med Chem, 2017):

Key:
[1] = tested on: Human immunodeficiency virus 1; assay: Antiviral activity against HIV1 X4LAI.04 infected in human MT4 cells assessed as decrease in viral replication by p24gag-based luminex assay; type: functional, cell-based; settings: Human immunodeficiency virus 1, X4LAI.04, MT4
In short: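 10^6 MT-4 cells were infected with HIV-1 X4LAI.04 (7 ng p24) for 2 h at 37 °C, then washed with PBS and resuspended. Compounds were added and cultures were kept 3 days at 37 °C. Supernatant p24 was measured by bead-based Luminex. Inhibition was calculated as (1 − p24 treated/p24 untreated) × 100, and EC50 was derived from it.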

CCRF-CEM = assay: Cytostatic activity human CEM cells assessed as reduction in cell viability after 72 hrs by cell counting method; type: cell-based; settings: ccrf-cem, 72 h
In short: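 (5–7.5) × 10^? CEM cells per well were grown with compound for 72 h at 37 °C under humidified CO2. Cells were counted in a Coulter counter.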

MT4 = assay: Cytotoxicity against human MT4 cells assessed as reduction in cell viability by cell counting method; type: cell-based
In short: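 MT-4 cultures, untreated or treated, were assessed with an automated cell counter using propidium iodide staining to enumerate total and dead cells.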

[2] = tested on: Human immunodeficiency virus 1; assay: Antiviral activity against HIV1 X4LAI.04 infected in human tonsillar tissues assessed as inhibition of virus-induced cytopathic effect by p24gag-based luminex assay; type: functional; settings: Human immunodeficiency virus 1, X4LAI.04
In short: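 Tonsillectomy tissue blocks of 2–3 mm³ were cultured on collagen sponge gels at the air–liquid interface, 27 blocks per donor per condition. Blocks were pretreated with compound overnight, infected with HIV-1 X4LAI.04 and cultured 12 days, with drug replenished at each medium change every 3 days. Medium p24 was measured by Luminex. Inhibition was calculated against untreated tissue, and EC50 was derived from it.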

HEL = assay: Cytotoxicity against human HEL cells assessed as cell growth inhibition by cell counting method; type: cell-based
Human alphaherpesvirus 3 [3] = assay: Antiviral activity against thymidine kinase deficient Varicella-Zoster virus 07-1 infected in human HEL cells assessed as inhibition of virus-induced cytopathic effect; type: functional, cell-based; settings: Human alphaherpesvirus 3, 07-1, HEL
In short: (§1)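 Confluent HEL fibroblast cultures were inoculated with 20 PFU of VZV in the presence of varying compound concentrations. Plaque formation was recorded once untreated infected controls reached completion.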

Human betaherpesvirus 5 [4] = assay: Antiviral activity against human cytomegalovirus Davis infected in human HEL cells assessed as inhibition of virus-induced cytopathic effect; type: functional, cell-based; settings: Human betaherpesvirus 5, Davis
In short: (§2)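 Confluent HEL fibroblast monolayers were inoculated in 96-well plates with 100 CCID50 of virus in the presence of serially varied compound concentrations. Cytopathicity was scored once untreated infected controls reached full CPE.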

Human alphaherpesvirus 1 [5] = assay: Antiviral activity against ACV-resistant thymidine kinase deficient Herpes simplex virus 1 KOS infected in human HEL cells assessed as inhibition of virus-induced cytopathic effect; type: functional, cell-based; settings: Human alphaherpesvirus 1, KOS; in short: as §2
Human betaherpesvirus 5 [6] = assay: Antiviral activity against human cytomegalovirus AD-169 infected in human HEL cells assessed as inhibition of virus-induced cytopathic effect; type: functional, cell-based; settings: Human betaherpesvirus 5, AD-169, HEL; in short: as §2
Human alphaherpesvirus 2 = assay: Antiviral activity against Herpes simplex virus 2 G infected in human HEL cells assessed as inhibition of virus-induced cytopathic effect; type: functional, cell-based; settings: Human alphaherpesvirus 2, strain G; in short: as §2
[7] = Cytotoxicity against human HEL cells assessed as alteration to cell morphology by microscopic analysis; type: cell-based
In short: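 Minimal cytotoxic concentration is the compound concentration giving a microscopically visible alteration of HEL cell morphology, scored in the antiviral assay cultures.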

Human alphaherpesvirus 1 [8] = assay: Antiviral activity against Herpes simplex virus 1 KOS infected in human HEL cells assessed as inhibition of virus-induced cytopathic effect; type: functional, cell-based; settings: Human alphaherpesvirus 1, KOS; in short: as §2
Human alphaherpesvirus 3 [9] = assay: Antiviral activity against Varicella-Zoster virus OKA infected in human HEL cells assessed as inhibition of virus-induced cytopathic effect; type: functional, cell-based; settings: Human alphaherpesvirus 3, strain Oka vaccine; in short: as §1

Structure (SMILES) | EC50 [1] [µM] | CC50 (CCRF-CEM) [µM] | IC50 (MT4) [µM] | EC50 [2] [µM] | CC50 (HEL) [µM] | EC50 (Human alphaherpesvirus 3 [3]) [µM] | EC50 (Human betaherpesvirus 5 [4]) [µM] | EC50 (Human alphaherpesvirus 1 [5]) [µM] | EC50 (Human betaherpesvirus 5 [6]) [µM] | EC50 (Human alphaherpesvirus 2) [µM] | MCC [7] [µM] | EC50 (Human alphaherpesvirus 1 [8]) [µM] | EC50 (Human alphaherpesvirus 3 [9]) [µM]
CC(=O)OCC(CO)OCn1cnc2c(Cl)nc(N)nc21 (centres undefined) | > 150 | ≥ 250 | > 150 | > 10 | – | – | – | – | – | – | – | – | –
CC(C)(NP(=O)(OCC(CCn1cnc2c(=O)[nH]c(N)nc21)COP(=O)(NC(C)(C)C(=O)OCc1ccccc1)Oc1ccccc1)Oc1ccccc1)C(=O)OCc1ccccc1 (centres undefined) | 19 | 100 | 30 | – | > 100 | 20.6 | > 50 | > 100 | > 50 | > 100 | 50 to 100 | > 100 | 10.3
C[C@H](NP(=O)(OCC(COP(=O)(N[C@@H](C)C(=O)OCc1ccccc1)Oc1cccc2ccccc12)SCn1cnc2c(=O)[nH]c(/N=C/N(C)C)nc21)Oc1cccc2ccccc12)C(=O)OCc1ccccc1 (some centres undefined) | 9 | 17 | 4 | – | 30 | > 20 | > 50 | > 100 | > 50 | > 100 | 50 to 100 | > 100 | > 20
COc1nc(N)nc2c1ncn2CCC(CO)COP(=O)(N[C@@H](C)C(=O)OCc1ccccc1)Oc1cccc2ccccc12 (some centres undefined) | 23 | 27 | 12 | – | 49 | 23 | 50 | 20 | > 50 | 20 | 50 to 100 | 38 | 17
C[C@H](NP(=O)(OCC(CO)OCn1cnc2c(=O)[nH]c(N)nc21)Oc1cccc2ccccc12)C(=O)OCc1ccccc1 (some centres undefined) | 8 | – | 100 | 11 | – | 28.2 | 6.5 | 3 | 9.5 | 0.5 | > 100 | 0.4 | 9.5
CC(C)(NP(=O)(OCC(COP(=O)(NC(C)(C)C(=O)OCc1ccccc1)Oc1ccccc1)OCn1cnc2c(=O)[nH]c(N)nc21)Oc1ccccc1)C(=O)OCc1ccccc1 (centres undefined) | 10 | 47 | 13 | – | 82 | 8.3 | 23.6 | 1.5 | 50 | 2.5 | > 50 | 1.5 | 21.7
COc1nc(N)nc2c1ncn2CCC(CO)COP(=O)(N[C@@H](C)C(=O)OCC(C)(C)C)Oc1cccc2ccccc12 (some centres undefined) | 41 | 17 | 35 | – | 7.6 | 6.2 | 40 | 15 | 50 | 9 | 50 to 100 | 9 | 2
COc1nc(N)nc2c1ncn2CCC(COP(=O)(N[C@@H](C)C(=O)OCc1ccccc1)Oc1ccccc1)COP(=O)(N[C@@H](C)C(=O)OCc1ccccc1)Oc1ccccc1 (some centres undefined) | 12 | 19 | 20 | – | 25 | 20 | 37 | 100 | > 50 | > 100 | 50 to 100 | 100 | 22
COc1nc(N)nc2c1ncn2CCC(COP(=O)(N[C@@H](C)C(=O)OCC(C)(C)C)Oc1cccc2ccccc12)COP(=O)(N[C@@H](C)C(=O)OCC(C)(C)C)Oc1cccc2ccccc12 (some centres undefined) | 8.2 | 4.6 | 5 | – | 2.5 | 7.7 | 20 | > 100 | 15 | > 100 | 20 to 100 | > 100 | 4.3
C[C@H](NP(=O)(OCC(CCn1cnc2c(=O)[nH]c(/N=C/N(C)C)nc21)COP(=O)(N[C@@H](C)C(=O)OCc1ccccc1)Oc1cccc2ccccc12)Oc1cccc2ccccc12)C(=O)OCc1ccccc1 (some centres undefined) | 3.2 | 19 | 4 | – | 19 | 11.7 | > 20 | > 100 | > 20 | > 100 | 50 to 100 | > 100 | 8.8
CC(C)(NP(=O)(OCC(CO)OCn1cnc2c(=O)[nH]c(N)nc21)Oc1cccc2ccccc12)C(=O)OCc1ccccc1 (centres undefined) | 10 | > 100 | 26 | – | > 100 | > 50 | 4.9 | 1.4 | 6.6 | 0.85 | 50 to 100 | 0.6 | 13
CCC(C)(C)COC(=O)[C@H](C)NP(=O)(OCC(CCn1cnc2c(OC)nc(N)nc21)COP(=O)(N[C@@H](C)C(=O)OCC(C)(C)CC)Oc1cccc2ccccc12)Oc1cccc2ccccc12 (some centres undefined) | 5.6 | 7.2 | 9 | – | 5 | 9.5 | > 20 | > 100 | > 20 | > 100 | 50 to 100 | > 100 | 6.4
C[C@H](NP(=O)(OCC(CCn1cnc2c(=O)[nH]c(N)nc21)COP(=O)(N[C@@H](C)C(=O)OCc1ccccc1)Oc1ccccc1)Oc1ccccc1)C(=O)OCc1ccccc1 (some centres undefined) | 8 | 76 | 10 | – | ≥ 100 | 41.5 | > 50 | > 100 | > 50 | > 100 | 50 to 100 | > 100 | 16.3
CCOC(=O)[C@H](C)NP1(=O)OCC(OCn2cnc3c(=O)[nH]c(N)nc32)CO1 (some centres undefined) | 22 | – | > 150 | 4.6 | – | – | – | – | – | – | – | – | –
CC(C)(NP(=O)(OCC(COP(=O)(NC(C)(C)C(=O)OCc1ccccc1)Oc1cccc2ccccc12)OCn1cnc2c(=O)[nH]c(N)nc21)Oc1cccc2ccccc12)C(=O)OCc1ccccc1 (centres undefined) | > 150 | > 20 | > 150 | – | > 100 | 7.2 | 50 | 1.6 | ≥ 44.9 | 0.9 | 50 to 100 | 0.3 | 13.6
COC(=O)[C@H](C)NP(=O)(OCC(CO)CCn1cnc2c(OC)nc(N)nc21)Oc1cccc2ccccc12 (some centres undefined) | 16 | 15 | 10 | – | 37 | 25 | 14 | > 100 | 32 | > 100 | 50 to 100 | > 100 | 13
CC(C)(NP(=O)(OCC(CO)OCn1cnc2c(=O)[nH]c(N)nc21)Oc1ccccc1)C(=O)OCc1ccccc1 (centres undefined) | > 150 | > 100 | > 150 | – | > 100 | 3.3 | 15.8 | 0.15 | 38.6 | 0.3 | 50 to 100 | 0.09 | 7.3
CC(C)(NP(=O)(OCC(CO)CCn1cnc2c(=O)[nH]c(N)nc21)Oc1ccccc1)C(=O)OCc1ccccc1 (centres undefined) | 68 | 252 | > 150 | – | > 50 | > 50 | > 50 | 100 | > 50 | 39 | 50 to 100 | 29 | > 50
Nc1nc2c(ncn2CCC(CO)CO)c(=O)[nH]1 [PENCICLOVIR] | > 150 | – | > 150 | 11 | > 100 | 10.2 | > 50 | 4 | > 50 | – | > 100 | – | –
CC(C)OC(=O)[C@H](C)NP(=O)(OCC(COP(=O)(N[C@@H](C)C(=O)OC(C)C)Oc1cccc2ccccc12)OCn1cnc2c(=O)[nH]c(N)nc21)Oc1cccc2ccccc12 (some centres undefined) | 8.5 | > 100 | 6 | – | > 50 | 1.1 | 2.7 | ≥ 73 | 16.3 | 1.4 | ≥ 100 | 1.2 | 4.2
